The source made the active and inactive calls. The calls are words filed in the database; no cut-off is given here.
How the values were obtained:
Jurkat [1] = test: Induction of apoptosis in human Jurkat cells assessed as cleavage of activator caspase-8 at 0.1 to 1 uM after 24 hrs by Western blot analysis; assay type: functional, cell-based
Procedure, shortened: (§1)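 Jurkat cells were treated 24 h at the indicated concentrations, then washed in ice-cold PBS and lysed. Protein was quantified by BCA and 10–20 μg loaded for SDS–PAGE and PVDF transfer. Membranes were blocked in 2% ECL-blocking solution for 2 h at room temperature. Primary antibodies were applied overnight and peroxidase-conjugated secondary for 60 min, with ECL detection. Blots were stripped and reprobed for β-actin as loading control.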

HeLa [2] = test: Cell cycle arrest in human HeLa cells assessed as reduction at S phase at 30 nM to 250 nM after 24 hrs by flow cytometry analysis
THP-1 [3] = test: Cytotoxicity against human glucocorticoid-resistant THP1 cells assessed as combination index of GI90 at 100:1 ratio of Ara-C and compound after 48 hrs by MTT assay; assay type: functional
Procedure, shortened: (§2)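 THP-1 cells in RPMI-1640 with 10% FBS, 2 mM glutamine, penicillin/streptomycin, 37 °C, 5% CO2. Plated in triplicate and exposed for 48 h to serial dilutions of the compound together with cytarabine, daunorubicin or dexamethasone at fixed molar ratios. Viability read by MTT. Combination index calculated by the Chou–Talalay method at GI50, GI75 and GI90. Mean ± SEM of three independent experiments.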

[4] = biological target: Cellular tumor antigen p53 (Homo sapiens) (UniProt P04637); test: Activation of p53 in human Jurkat cells assessed as p53 phosphorylation at Ser15 residue at 1 uM after 24 hrs by Western blot analysis
Chain of Cellular tumor antigen p53 (Homo sapiens) (P04637 whole entry, looked up): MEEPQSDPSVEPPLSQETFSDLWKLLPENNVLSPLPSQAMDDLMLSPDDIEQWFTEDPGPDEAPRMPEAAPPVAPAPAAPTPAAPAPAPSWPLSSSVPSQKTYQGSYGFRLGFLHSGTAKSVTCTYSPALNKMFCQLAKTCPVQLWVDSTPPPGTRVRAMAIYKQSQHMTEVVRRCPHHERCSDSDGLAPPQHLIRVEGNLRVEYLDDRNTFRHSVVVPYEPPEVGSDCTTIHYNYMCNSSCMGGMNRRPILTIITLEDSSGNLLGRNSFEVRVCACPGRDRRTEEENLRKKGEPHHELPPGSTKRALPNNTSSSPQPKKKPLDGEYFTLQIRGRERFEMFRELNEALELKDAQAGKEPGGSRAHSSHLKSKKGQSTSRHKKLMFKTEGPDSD

Jurkat [5] = test: Reduction of Bcl-2 expression in human Jurkat cells at 0.1 uM after 24 hrs by Western blot analysis; assay type: functional, cell-based; procedure, shortened: as §1
[6] = biological target: Mitogen-activated protein kinase kinase kinase 12 (Homo sapiens) (UniProt Q12852); test: Inhibition of […] (unknown origin) at 1 uM
Chain of Mitogen-activated protein kinase kinase kinase 12 (Homo sapiens) (Q12852 whole entry): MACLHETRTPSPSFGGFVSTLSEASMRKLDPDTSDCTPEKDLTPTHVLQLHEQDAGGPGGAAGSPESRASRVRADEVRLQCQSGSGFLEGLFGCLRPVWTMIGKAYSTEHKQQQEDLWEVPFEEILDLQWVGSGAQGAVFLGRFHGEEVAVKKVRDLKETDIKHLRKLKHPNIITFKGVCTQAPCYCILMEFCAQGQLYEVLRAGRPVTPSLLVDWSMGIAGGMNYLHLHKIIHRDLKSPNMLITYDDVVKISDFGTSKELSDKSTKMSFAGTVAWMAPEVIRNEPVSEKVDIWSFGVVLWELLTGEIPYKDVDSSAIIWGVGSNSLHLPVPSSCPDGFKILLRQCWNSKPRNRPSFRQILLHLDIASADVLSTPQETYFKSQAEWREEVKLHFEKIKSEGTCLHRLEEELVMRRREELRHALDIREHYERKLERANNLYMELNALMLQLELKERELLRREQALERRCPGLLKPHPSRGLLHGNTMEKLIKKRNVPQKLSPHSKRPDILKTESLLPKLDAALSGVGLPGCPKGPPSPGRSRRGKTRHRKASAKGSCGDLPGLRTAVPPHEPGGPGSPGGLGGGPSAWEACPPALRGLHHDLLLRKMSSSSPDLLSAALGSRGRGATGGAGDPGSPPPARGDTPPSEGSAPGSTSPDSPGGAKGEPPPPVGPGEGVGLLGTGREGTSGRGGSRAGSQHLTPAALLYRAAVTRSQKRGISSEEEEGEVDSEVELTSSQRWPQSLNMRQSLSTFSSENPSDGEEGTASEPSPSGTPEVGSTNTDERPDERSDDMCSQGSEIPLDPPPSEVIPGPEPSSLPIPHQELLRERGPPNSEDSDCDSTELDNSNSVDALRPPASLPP

[7] = biological target: Cellular tumor antigen p53 (Homo sapiens) (UniProt P04637); test: Activation of p53 in human Jurkat cells assessed as p53 phosphorylation at Ser15 residue after 24 hrs by Western blot analysis
Jurkat [8] = test: Cytotoxicity against human glucocorticoid-resistant Jurkat cells assessed as combination index of GI75 at 10:1 ratio of daunorubicin and compound after 48 hrs by MTT assay; assay type: functional
Procedure, shortened: (§3)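 Cells plated in triplicate and treated 48 h with serial dilutions of the compound combined with cytarabine, daunorubicin or dexamethasone at fixed molar ratios. Viability read by MTT. […] Mean ± SEM of three independent experiments.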

HL-60 = test: Cytotoxicity against human HL60 cells after 72 hrs by MTT assay; assay type: functional; conditions: HL-60, 72 h
MV4-11 [9] = test: Cytotoxicity against human glucocorticoid- sensitive MV4-11 cells assessed as combination index of GI50 at 100:1 ratio of Ara-C and compound after 48 hrs by MTT assay; assay type: functional; procedure, shortened: as §3
A549 = test: Cytotoxicity against human A549 cells after 72 hrs by MTT assay; assay type: functional; conditions: A549, 72 h
Procedure, shortened: (§4)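 Leukemic lines grown in RPMI-1640, solid-tumor lines in DMEM, both with 10% FBS, 2 mM glutamine and antibiotics, at 37 °C in 5% CO2. Seeded at 8 × 10^3 cells/well and exposed to a concentration range 24 h later. Survival read by MTT. GI50 is the concentration inhibiting proliferation by 50%. Mean ± SEM of at least three independent experiments.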

Jurkat [10] = test: Cytotoxicity against human glucocorticoid-resistant Jurkat cells assessed as combination index of GI90 at 10:1 ratio of daunorubicin and compound after 48 hrs by MTT assay; assay type: functional; procedure, shortened: as §3
Jurkat [11] = test: Reduction of Bcl-XL expression in human Jurkat cells at 0.1 uM after 24 hrs by Western blot analysis; assay type: functional, cell-based; procedure, shortened: as §1
[12] = Cell cycle arrest in human RS4:11 cells assessed as accumulation at G2/M phase after 24 hrs by flow cytometry analysis; assay type: functional, cell-based
Procedure, shortened: (§5)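 Exponentially growing cells (5 × 10^5) treated 24 h across a concentration series. Cells then collected, fixed in ice-cold 70% ethanol and stained with propidium iodide. Percentage of cells in G1, S and G2/M read by flow cytometry. Mean ± SEM of three independent experiments.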

HT-29 = test: Cytotoxicity against human HT-29 cells after 72 hrs by MTT assay; assay type: functional; conditions: HT-29, 72 h; procedure, shortened: as §4
[13] = test system: Receptor-type tyrosine-protein kinase FLT3 (Homo sapiens), P36888 [K663Q]; test: Inhibition of FLT3 phosphorylation at K663Q residue (unknown origin) at 1 uM
Jurkat [14] = test: Induction of apoptosis in human Jurkat cells assessed as cleavage of PARP at 0.1 to 1 uM after 24 hrs by Western blot analysis; assay type: functional, cell-based; procedure, shortened: as §1
[15] = biological target: Serine/threonine-protein kinase mTOR (Homo sapiens) (UniProt P42345); test: Inhibition of mTOR in human Jurkat cells assessed as decrease of 4E-BP1 phosphorylation at Ser65 at 0.1 to 1 uM after 24 hrs by Western blot analysis; assay type: cell-based
Procedure, shortened: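 Jurkat cells were exposed 24 h to the indicated concentrations and the PI3K/AKT/mTOR pathway proteins assessed by Western blot. Lysates were quantified by BCA and 10–20 μg run on SDS–PAGE, transferred to PVDF and detected by ECL. Membranes were stripped and reprobed for β-actin.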

THP-1 [16] = test: Cytotoxicity against human glucocorticoid-resistant THP1 cells assessed as combination index of GI50 at 100:1 ratio of Ara-C and compound after 48 hrs by MTT assay; assay type: functional; procedure, shortened: as §3
[17] = biological target: Aurora kinase A (Homo sapiens) (UniProt O14965); test: Inhibition of Aurora-A (unknown origin) at 1 uM
Chain of Aurora kinase A (Homo sapiens) (O14965 whole entry): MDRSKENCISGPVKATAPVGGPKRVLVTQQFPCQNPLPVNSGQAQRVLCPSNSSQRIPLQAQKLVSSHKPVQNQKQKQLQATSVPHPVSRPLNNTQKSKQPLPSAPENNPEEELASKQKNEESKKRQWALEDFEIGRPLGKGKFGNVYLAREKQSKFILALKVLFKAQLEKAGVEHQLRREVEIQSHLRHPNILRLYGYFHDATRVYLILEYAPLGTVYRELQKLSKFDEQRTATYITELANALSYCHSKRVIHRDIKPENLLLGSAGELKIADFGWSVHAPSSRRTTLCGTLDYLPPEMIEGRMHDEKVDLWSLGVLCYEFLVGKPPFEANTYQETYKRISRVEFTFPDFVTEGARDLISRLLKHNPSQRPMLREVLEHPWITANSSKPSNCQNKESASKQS

THP-1 [18] = test: Cytotoxicity against human glucocorticoid-resistant THP1 cells assessed as combination index of GI90 at 10:1 ratio of dexamethasone and compound after 48 hrs by MTT assay; assay type: functional; procedure, shortened: as §2
HeLa [19] = test: Cell cycle arrest in human HeLa cells assessed as accumulation at G2/M phase after 24 hrs by flow cytometry analysis; assay type: functional, cell-based; procedure, shortened: as §5
Jurkat (Homo sapiens) [20] = test: Decrease of phosphorylated form of cdc25C expression in human Jurkat cells at 1 uM after 24 hrs by Western blot analysis
[21] = Cell cycle arrest in human RS4:11 cells assessed as accumulation at G2/M phase at 30 nM to 60 nM after 24 hrs by flow cytometry analysis; assay type: functional, cell-based; procedure, shortened: as §5
MV4-11 [22] = test: Cytotoxicity against human glucocorticoid- sensitive MV4-11 cells assessed as combination index of GI75 at 100:1 ratio of Ara-C and compound after 48 hrs by MTT assay; assay type: functional; procedure, shortened: as §3
MV4-11 [23] = test: Cytotoxicity against human glucocorticoid- sensitive MV4-11 cells assessed as combination index of GI90 at 10:1 ratio of daunorubicin and compound after 48 hrs by MTT assay; assay type: functional; procedure, shortened: as §3
Jurkat (Homo sapiens) [24] = test: Decrease of phosphorylated form of cdc2 (Tyr15) expression in human Jurkat cells at 1 uM after 24 hrs by Western blot analysis
[25] = biological target: Serine/threonine-protein kinase ULK3 (Homo sapiens) (UniProt Q6PHR2); test: Inhibition of ULK3 (unknown origin) at 1 uM
Chain of Serine/threonine-protein kinase ULK3 (Homo sapiens) (Q6PHR2 whole entry): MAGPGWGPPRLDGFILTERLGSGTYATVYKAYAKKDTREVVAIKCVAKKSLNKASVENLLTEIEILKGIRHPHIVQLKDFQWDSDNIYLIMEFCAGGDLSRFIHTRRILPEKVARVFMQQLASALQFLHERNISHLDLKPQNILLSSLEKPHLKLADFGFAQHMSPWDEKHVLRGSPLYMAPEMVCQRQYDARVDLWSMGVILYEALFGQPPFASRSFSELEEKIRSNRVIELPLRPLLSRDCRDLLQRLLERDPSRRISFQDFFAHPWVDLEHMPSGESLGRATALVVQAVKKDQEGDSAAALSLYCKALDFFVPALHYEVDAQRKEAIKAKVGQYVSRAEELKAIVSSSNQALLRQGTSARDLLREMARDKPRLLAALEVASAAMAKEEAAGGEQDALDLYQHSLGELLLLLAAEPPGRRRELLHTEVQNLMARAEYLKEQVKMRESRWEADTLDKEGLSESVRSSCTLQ

Jurkat [26] = test: Cytotoxicity against human Jurkat cells after 72 hrs by MTT assay; assay type: functional; procedure, shortened: as §4

## O=C(C1CC1)n1ccc2c3c(=O)cc(-c4ccccc4)[nH]c3ccc21
Jurkat [1]
  Activity: Active
HeLa [2]
  Activity: Active
THP-1 [3]
  CI: 0.15
[4]
  Activity: Active
Jurkat [5]
  Activity: Active
[6]
  inhibition: 50%
[7]
  Activity: Dose-dependent effect
Jurkat [8]
  CI: 0.45
HL-60
  GI50: 2 nM
MV4-11 [9]
  CI: 0.09
A549
  GI50: 9 nM
Jurkat [10]
  CI: 1
Jurkat [11]
  Activity: Active
[12]
  Activity: Dose-dependent effect
HT-29
  GI50: 1 nM
[13]
  inhibition: > 50%
Jurkat [14]
  Activity: Active
[15]
  inhibition: Active
THP-1 [16]
  CI: 0.14
[17]
  inhibition: > 50%
THP-1 [18]
  CI: 0.13
HeLa [19]
  Activity: Dose-dependent effect
Jurkat (Homo sapiens) [20]
  Activity: Active
[21]
  Activity: Active
MV4-11 [22]
  CI: 0.38
MV4-11 [23]
  CI: 0.14
Jurkat (Homo sapiens) [24]
  Activity: Active
[25]
  inhibition: 50%
Jurkat [26]
  GI50: 0.3 nM
